Reference: ChEMBL document CHEMBL1926616, “Design, synthesis and biological evaluation of novel glycosylated diphyllin derivatives as topoisomerase II inhibitors” (Eur J Med Chem, 2012)
Calls of active or inactive are those of the source. The rule behind the calls is not given here.

Legend:
KB [1] = assay: Cytotoxicity against vincristine-selected multi drug-resistant human KB cells after 72 hrs by sulforhodamine B and MTT assay; format: functional, cell-based
In short: (§1)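 Log-phase cells were seeded, preincubated (overnight for SRB, 24 h for MTT), then given a five-concentration gradient in triplicate wells for 72 h. For MTT, reagent was added for 4 h at 37 °C, solubilized in SDS-isobutanol-HCl for 12-20 h, and read at 570 nm. IC50 was derived by the Logit method from at least 3 independent tests.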

HCT-116 [2] = assay: Cell cycle arrest in human HCT116 cells assessed as accumulation at G2/M phase at 1 to 10 uM using propidium iodide stain by FACS-flow cytometry; format: functional, cell-based; conditions: TDE = time-dependent effect
MCF7 = assay: Cytotoxicity against human MCF7 cells after 72 hrs by sulforhodamine B and MTT assay; format: functional, cell-based; conditions: MCF7, 72 h
In short: (§2)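 Log-phase cells were plated overnight and exposed for 72 h to a 5-concentration gradient, in triplicate wells. SRB arm: 10% cold TCA fixation for 1 h at 4 °C, 4 mg/ml SRB in 1% acetic acid for 15 min, dye dissolved in 10 mM Tris-HCl, read at 520 nm. MTT arm: 5 mg/mL MTT for 4 h at 37 °C, SDS-isobutanol-HCl solubilisation for 12–20 h, read at 570 nm. IC50 by Logit method from at least 3 independent tests.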

HCT-116 [3] = assay: Cytotoxicity against human HCT116 cells after 72 hrs by sulforhodamine B and MTT assay; format: functional, cell-based; conditions: HCT-116, 72 h; in short: as §2
HL-60 [4] = assay: Cell cycle arrest in human HL60 cells assessed as accumulation at S phase at 1 uM after 24 hrs using propidium iodide stain by FACS-flow cytometry (reference value: 38.4%); format: functional
HL-60 [5] = assay: Cell cycle arrest in human HL60 cells assessed as accumulation at G0/G1 phase at 10 uM after 24 hrs using propidium iodide stain by FACS-flow cytometry (reference value: 39%); format: functional
HCT-116 [6] = assay: Cell cycle arrest in human HCT116 cells assessed as accumulation at G0/G1 phase at 1 to 10 uM using propidium iodide stain by FACS-flow cytometry; format: functional, cell-based; conditions: TDE = time-dependent effect
HCT-116 [7] = assay: Cell cycle arrest in human HCT116 cells assessed as accumulation at G2/M phase at 1 to 10 uM after 24 hrs using propidium iodide stain by FACS-flow cytometry; format: functional, cell-based
K562 [8] = assay: Cytotoxicity against human K562 cells after 72 hrs by sulforhodamine B and MTT assay; format: functional, cell-based; conditions: K562, 72 h; in short: as §1
HCT-116 [9] = assay: Cell cycle arrest in human HCT116 cells assessed as accumulation at G0/G1 phase after 24 hrs using propidium iodide stain by FACS-flow cytometry; format: functional, cell-based
K562 [10] = assay: Resistance index, ratio of IC50 for adriamycin-selected multi drug-resistant human K562 cells to IC50 for human K562 cells; format: functional
In short: (§3)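 Resistance factor is the IC50 in the resistant line divided by the IC50 in the parental line. Both IC50s come from 72 h SRB/MTT growth-inhibition assays, derived by the Logit method from at least 3 independent tests.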

KB [11] = assay: Cytotoxicity against human KB cells after 72 hrs by sulforhodamine B and MTT assay; format: functional, cell-based; in short: as §2
HL-60 [12] = assay: Cell cycle arrest in human HL60 cells assessed as accumulation at G2/M phase at 10 uM after 24 hrs using propidium iodide stain by FACS-flow cytometry (reference value: 22.6%); format: functional
HL-60 [13] = assay: Cell cycle arrest in human HL60 cells assessed as accumulation at G2/M phase after 24 hrs using propidium iodide stain by FACS-flow cytometry; format: functional, cell-based
K562 [14] = assay: Cytotoxicity against adriamycin-selected multi drug-resistant human K562 cells after 72 hrs by sulforhodamine B and MTT assay; format: functional, cell-based; conditions: K562, 72 h; in short: as §1
HL-60 [15] = assay: Cell cycle arrest in human HL60 cells assessed as accumulation at G0/G1 phase at 1 to 10 uM using propidium iodide stain by FACS-flow cytometry; format: functional, cell-based; conditions: TDE = time-dependent effect
HL-60 [16] = assay: Cell cycle arrest in human HL60 cells assessed as accumulation at G2/M phase at 1 uM after 24 hrs using propidium iodide stain by FACS-flow cytometry (reference value: 22.6%); format: functional
HL-60 [17] = assay: Induction of apoptosis in human HL60 cells assessed as DNA fragmentation at 10 uM after 36 hrs by gel electrophoresis; format: functional, cell-based
In short: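 HL-60 cells were seeded and exposed to compound for 36 h. Harvested cells were lysed with an equal volume of 1.2% SDS, and the fragmented DNA was extracted and resolved by gel electrophoresis.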

KB [18] = assay: Resistance index, ratio of IC50 for vincristine-selected multi drug-resistant human KB cells to IC50 for human KB cells; format: functional; in short: as §3
HL-60 [19] = assay: Cell cycle arrest in human HL60 cells assessed as accumulation at G0/G1 phase at 1 uM after 24 hrs using propidium iodide stain by FACS-flow cytometry (reference value: 39%); format: functional
HCT-116 [20] = assay: Cell cycle arrest in human HCT116 cells assessed as accumulation at G0/G1 phase at 1 to 10 uM after 24 hrs using propidium iodide stain by FACS-flow cytometry; format: functional, cell-based
HL-60 [21] = assay: Cell cycle arrest in human HL60 cells assessed as accumulation at S phase at 10 uM after 24 hrs using propidium iodide stain by FACS-flow cytometry (reference value: 38.4%); format: functional
HL-60 [22] = assay: Cell cycle arrest in human HL60 cells assessed as accumulation at G0/G1 phase after 24 hrs using propidium iodide stain by FACS-flow cytometry; format: functional, cell-based
HCT-116 [23] = assay: Cell cycle arrest in human HCT116 cells assessed as accumulation at G2/M phase after 24 hrs using propidium iodide stain by FACS-flow cytometry; format: functional, cell-based
[24] = biological target: DNA topoisomerase 2-alpha (Homo sapiens) (UniProt P11388); assay: Inhibition of human topoisomerase 2-mediated decatenation of kinetoplast DNA at 100 uM after 15 mins by agarose gel electrophoresis
Sequence of DNA topoisomerase 2-alpha (Homo sapiens) (P11388 whole entry): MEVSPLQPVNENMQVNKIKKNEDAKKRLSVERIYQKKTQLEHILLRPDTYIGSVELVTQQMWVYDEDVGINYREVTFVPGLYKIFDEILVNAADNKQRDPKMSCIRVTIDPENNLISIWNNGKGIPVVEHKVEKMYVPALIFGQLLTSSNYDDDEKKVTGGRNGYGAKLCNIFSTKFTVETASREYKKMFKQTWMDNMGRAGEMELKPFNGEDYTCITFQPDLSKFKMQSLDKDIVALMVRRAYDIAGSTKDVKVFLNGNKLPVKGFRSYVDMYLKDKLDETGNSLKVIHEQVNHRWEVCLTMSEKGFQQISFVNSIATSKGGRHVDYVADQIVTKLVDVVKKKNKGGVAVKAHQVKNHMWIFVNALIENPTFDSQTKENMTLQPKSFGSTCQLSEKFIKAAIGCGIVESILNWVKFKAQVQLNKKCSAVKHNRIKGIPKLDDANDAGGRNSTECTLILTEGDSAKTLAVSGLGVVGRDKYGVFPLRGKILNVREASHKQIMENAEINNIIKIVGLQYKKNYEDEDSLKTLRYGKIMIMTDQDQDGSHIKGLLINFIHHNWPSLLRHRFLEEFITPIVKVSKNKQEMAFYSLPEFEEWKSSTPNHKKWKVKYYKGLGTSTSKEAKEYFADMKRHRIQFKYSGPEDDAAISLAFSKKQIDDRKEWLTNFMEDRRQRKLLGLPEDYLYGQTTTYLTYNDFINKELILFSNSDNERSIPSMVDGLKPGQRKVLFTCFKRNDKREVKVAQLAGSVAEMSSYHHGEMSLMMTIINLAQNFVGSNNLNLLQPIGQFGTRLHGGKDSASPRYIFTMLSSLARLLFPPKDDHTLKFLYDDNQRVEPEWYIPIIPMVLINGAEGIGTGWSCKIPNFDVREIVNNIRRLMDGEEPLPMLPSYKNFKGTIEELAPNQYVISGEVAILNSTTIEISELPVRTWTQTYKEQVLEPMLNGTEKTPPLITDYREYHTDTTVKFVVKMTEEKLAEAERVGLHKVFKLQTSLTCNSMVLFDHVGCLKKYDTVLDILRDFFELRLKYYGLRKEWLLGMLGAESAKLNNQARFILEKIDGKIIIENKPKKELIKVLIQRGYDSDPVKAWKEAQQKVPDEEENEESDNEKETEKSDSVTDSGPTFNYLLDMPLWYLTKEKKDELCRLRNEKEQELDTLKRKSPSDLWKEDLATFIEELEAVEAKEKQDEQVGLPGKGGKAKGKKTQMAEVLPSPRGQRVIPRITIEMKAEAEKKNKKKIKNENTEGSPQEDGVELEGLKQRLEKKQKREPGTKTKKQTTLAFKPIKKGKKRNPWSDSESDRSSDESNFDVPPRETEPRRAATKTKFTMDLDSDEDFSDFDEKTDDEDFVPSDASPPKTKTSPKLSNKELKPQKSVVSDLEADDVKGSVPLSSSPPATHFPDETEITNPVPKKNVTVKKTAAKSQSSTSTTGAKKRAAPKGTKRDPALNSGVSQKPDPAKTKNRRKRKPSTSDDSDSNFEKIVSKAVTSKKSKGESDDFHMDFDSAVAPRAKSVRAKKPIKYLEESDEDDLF
In short: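 ATP-dependent kDNA decatenation by 1 unit Topo II in 50 mM Tris-HCl pH 7.7, 50 mM KCl, 5 mM MgCl2, 1 mM ATP, 0.5 mM DTT, 0.5 mM EDTA and BSA, run for 15 min at 37 °C. Stopped with 10% SDS, then run on 1% agarose in TAE at 4 V/cm for 1 h and stained with ethidium bromide.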

HL-60 [25] = assay: Cell cycle arrest in human HL60 cells assessed as accumulation at G2/M phase at 1 to 10 uM using propidium iodide stain by FACS-flow cytometry; format: functional, cell-based; conditions: TDE = time-dependent effect

## COc1cc2c(O[C@@H]3OC[C@@H](O)[C@H](O)[C@H]3O)c3c(c(-c4ccc5c(c4)OCO5)c2cc1OC)C(=O)OC3
KB [1]
  IC50: 1190 nM
HCT-116 [2]
  Activity: tde
MCF7
  IC50: 1550 nM
HCT-116 [3]
  IC50: 820 nM
HL-60 [4]
  Activity: 35.5%
HL-60 [5]
  Activity: 47%
HCT-116 [6]
  Activity: tde
HCT-116 [7]
  Activity: Active
K562 [8]
  IC50: 4400 nM
HCT-116 [9]
  Activity: Dose-dependent effect
K562 [10]
  Ratio IC50: 13.4
KB [11]
  IC50: 410 nM
HL-60 [12]
  Activity: 19.2%
HL-60 [13]
  Activity: Dose-dependent effect
K562 [14]
  IC50: 58800 nM
HL-60 [15]
  Activity: tde
HL-60 [16]
  Activity: 18.9%
HL-60 [17]
  Activity: Active
KB [18]
  Ratio IC50: 2.9
HL-60 [19]
  Activity: 45.6%
HCT-116 [20]
  Activity: Active
HL-60 [21]
  Activity: 33.8%
HL-60 [22]
  Activity: Dose-dependent effect
HCT-116 [23]
  Activity: Dose-dependent effect
[24]
  inhibition: inactive
HL-60 [25]
  Activity: tde

## COc1cc2c(O[C@@H]3O[C@@H]4CO[C@@H](C)O[C@H]4[C@H](O)[C@H]3O)c3c(c(-c4ccc5c(c4)OCO5)c2cc1OC)C(=O)OC3
KB [1]
  IC50: 76 nM
HCT-116 [2]
  Activity: tde
MCF7
  IC50: 4 nM
HCT-116 [3]
  IC50: 8 nM
HL-60 [4]
  Activity: 23.4%
HL-60 [5]
  Activity: 56.2%
HCT-116 [6]
  Activity: tde
HCT-116 [7]
  Activity: Active
K562 [8]
  IC50: 44 nM
HCT-116 [9]
  Activity: Dose-dependent effect
K562 [10]
  Ratio IC50: 19.4
KB [11]
  IC50: 3 nM
HL-60 [12]
  Activity: 24.6%
HL-60 [13]
  Activity: Dose-dependent effect
K562 [14]
  IC50: 853 nM
HL-60 [15]
  Activity: tde
HL-60 [16]
  Activity: 22.9%
HL-60 [17]
  Activity: Active
KB [18]
  Ratio IC50: 25.3
HL-60 [19]
  Activity: 53.6%
HCT-116 [20]
  Activity: Active
HL-60 [21]
  Activity: 19.2%
HL-60 [22]
  Activity: Dose-dependent effect
HCT-116 [23]
  Activity: Dose-dependent effect
[24]
  inhibition: Active
HL-60 [25]
  Activity: tde

## COc1cc2c(O[C@@H]3O[C@H](C)[C@@H](OC(C)=O)[C@H](OC(C)=O)[C@H]3OC(C)=O)c3c(c(-c4ccc5c(c4)OCO5)c2cc1OC)C(=O)OC3
KB [1]
  IC50: 1320 nM
HCT-116 [2]
  Activity: tde
MCF7
  IC50: 380 nM
HCT-116 [3]
  IC50: 270 nM
HL-60 [4]
  Activity: 36.3%
HL-60 [5]
  Activity: 55%
HCT-116 [6]
  Activity: tde
HCT-116 [7]
  Activity: Active
K562 [8]
  IC50: 808 nM
HCT-116 [9]
  Activity: Dose-dependent effect
K562 [10]
  Ratio IC50: 9.5
KB [11]
  IC50: 440 nM
HL-60 [12]
  Activity: 25.7%
HL-60 [13]
  Activity: Dose-dependent effect
K562 [14]
  IC50: 7660 nM
HL-60 [15]
  Activity: tde
HL-60 [16]
  Activity: 17.4%
HL-60 [17]
  Activity: Active
KB [18]
  Ratio IC50: 3
HL-60 [19]
  Activity: 46.4%
HCT-116 [20]
  Activity: Active
HL-60 [21]
  Activity: 19.3%
HL-60 [22]
  Activity: Dose-dependent effect
HCT-116 [23]
  Activity: Dose-dependent effect
[24]
  inhibition: Active
HL-60 [25]
  Activity: tde

## COc1cc2c(O[C@@H]3O[C@H](C)[C@@H](O)[C@H](O)[C@H]3O)c3c(c(-c4ccc5c(c4)OCO5)c2cc1OC)C(=O)OC3 [PATENTIFLORIN A]
KB [1]
  IC50: 573 nM
HCT-116 [2]
  Activity: tde
MCF7
  IC50: 440 nM
HCT-116 [3]
  IC50: 990 nM
HL-60 [4]
  Activity: 38%
HL-60 [5]
  Activity: 54.4%
HCT-116 [6]
  Activity: tde
HCT-116 [7]
  Activity: Active
K562 [8]
  IC50: 1430 nM
HCT-116 [9]
  Activity: Dose-dependent effect
K562 [10]
  Ratio IC50: 11.3
KB [11]
  IC50: 93 nM
HL-60 [12]
  Activity: 22.8%
HL-60 [13]
  Activity: Dose-dependent effect
K562 [14]
  IC50: 16100 nM
HL-60 [15]
  Activity: tde
HL-60 [16]
  Activity: 16.1%
HL-60 [17]
  Activity: Active
KB [18]
  Ratio IC50: 6.2
HL-60 [19]
  Activity: 45.9%
HCT-116 [20]
  Activity: Active
HL-60 [21]
  Activity: 22.8%
HL-60 [22]
  Activity: Dose-dependent effect
HCT-116 [23]
  Activity: Dose-dependent effect
[24]
  inhibition: inactive
HL-60 [25]
  Activity: tde
